From PubChem BioAssay
Sampled rows, rich in hits. Any-hit rate of the full collection: about 4.3%.
BB579 growth dn = growth inhibitors of yeast BB579 in restrictive medium, primary screen, yeast lifespan-shortening project, S. cerevisiae | OD615, 48 h | inhibition, % at 10 µM | 0.51% of 140,000 active | AID 804, 2007;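 active = inhibition above a set limit, 3 SD over the mean compound inhibition, cut at about 44% in these data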
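Assay system: S. cerevisiae DeaD strain BB579 yeast. Medium: CSMM-D restrictive synthetic medium containing dextrose (glucose). Times: 4 h cell preincubation, 48 h compound exposure, 30 °C humidified. Signal: OD615 turbidity measurement. Benchmarks: positive control amphotericin B 10 µg/mL.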
WT yeast gro inh = growth inhibition of WT strain, primary screen, mitochondrial fusion inhibitor project, WT and mutant strains, chemical genetic; inhibition, % at 10 µM; mitochondrial fusion phenotypic screen; AID 1362, 2008; 2.1% of 190,000 active; in the data active = inhibition above about 58%; tested in S. cerevisiae
Yeast life ext = compounds extending yeast replicative lifespan, primary screen, S. cerevisiae, OD615 | S. cerevisiae growth with nicotinamide; deaD strain in restrictive glucose medium | inhibition of the nicotinamide effect, % at 10 µM | 0.68% of 130,000 active;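 active = inhibition above a set limit, placed 3 SD over the median of all compounds, cut at about 26% in these data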;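 note: 0% = nicotinamide-treated wells and 100% = cells grown without nicotinamide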
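Assay system: engineered S. cerevisiae DeaD replicative-lifespan strain, galactose-grown log-phase cells; medium: restrictive CSMM-D dextrose medium; also added: nicotinamide, 1.5 mM, co-present with compound; schedule: 48 h compound exposure at 30 °C, humidified; detection: absorbance at 615 nm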
RAM inhibit = inhibitors of the yeast RAM network, primary screen, dse1pr::URA3 reporter, 5-FOA selection. AID 868, 2007. S. cerevisiae dse1pr::URA3 reporter, 5-FOA growth OD615, 2 d; analog-sensitive cbk1-as2 kinase mutant strain. inhibition, % at 50 µM. 1.8% of 190,000 active;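 active = inhibition above a set limit, 3 SD over mean compound inhibition, cut at about 8.4% in these data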;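 note: 0% = DMSO-only wells with no growth and 100% = 10 µM 1-NA-PP1 full growth; inhibition rescues growth on 5-FOA so higher OD means more RAM inhibition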
RAM 5-FOA = 5-FOA growth of efflux-deficient control yeast, dose response, counter-screen for RAM network inhibitor project, S. cerevisiae, OD615 | shares compounds with RAM inhibit | S. cerevisiae efflux-deficient reporter strain, 5-FOA growth OD615, 2 days | max inhibition, % | 1,200 tested, under 10 active | AID 1305, 2008; call rule not given here;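 note: plate controls were vehicle for no effect and reference inhibitor for full effect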
Starred values were filed as active, the others as inactive.

For COc1cccc(/C=C(/C(=O)OCC(=O)NC2CCCC(C)C2C)c2ccccc2)c1 (centres undefined) the results were BB579 growth dn -13, WT yeast gro inh 34, Yeast life ext 8, RAM inhibit 20* and RAM 5-FOA 6.
Screening Cc1ccc(NC2=NCC(=O)N2C2CCCC2)cc1 returned WT yeast gro inh 3 and RAM inhibit -1.
Cc1cccc(Cn2c(C(C)(C)C)cc3cccnc32)c1 was read as BB579 growth dn 0, WT yeast gro inh 23, Yeast life ext -4 and RAM inhibit 0.
O=C(Nc1ccc(Cl)cc1)Nc1nnc(CSCc2ccc(Cl)cc2)s1 was read as BB579 growth dn -16, WT yeast gro inh 16, Yeast life ext -4 and RAM inhibit 6.
Screening O=C(NNc1cccc(Cl)n1)Nc1ccc(F)cc1 returned WT yeast gro inh -10 and RAM inhibit -1.
COc1ccc2cc(CN(CC3CCCO3)C(=S)NCc3ccco3)c(=O)[nH]c2c1 (centres undefined) was read as WT yeast gro inh 2 and RAM inhibit 2.
Screening CCCn1c(=O)c(C(=O)Nc2ccccc2C(=O)OC)c(O)c2ccccc21 returned BB579 growth dn -38, WT yeast gro inh -19, Yeast life ext -7, RAM inhibit 14* and RAM 5-FOA 2.
For COc1cccc(-c2ccc(C#N)c(OC(=O)c3c(Cl)cccc3Cl)n2)c1 the results were BB579 growth dn -49, WT yeast gro inh 62*, Yeast life ext 9, RAM inhibit 12* and RAM 5-FOA 1.
Cc1c(-c2cc(C(=O)O)c3ccccc3n2)cnn1C was read as WT yeast gro inh -15 and RAM inhibit 0.
For COc1ccc(/C=C2\SC(=S)N(CC(=O)OCC(=O)Nc3ccc(C)cc3Cl)C2=O)cc1 the results were WT yeast gro inh 3, RAM inhibit 13* and RAM 5-FOA 9.
Screening O=C(Nc1ccn(Cc2cccc3ccccc23)n1)c1cccnc1 returned WT yeast gro inh -9, RAM inhibit 12* and RAM 5-FOA 2.
CCc1ccc(C2CC(c3ccc(Cl)cc3)=NNC2=O)cc1 (centres undefined) was read as BB579 growth dn -4, WT yeast gro inh 23, Yeast life ext -10 and RAM inhibit 5.
For C=CCn1c(=O)c(C(=O)OCC)c(O)c2ccccc21 the results were WT yeast gro inh 6 and RAM inhibit -3.
`NC(=O)c1c(NC(NC(=O)c2ccco2)C(=O)c2ccc(Cl)cc2)sc2c1CCCC2` (centres undefined) gave BB579 growth dn -33, WT yeast gro inh 21, Yeast life ext -3 and RAM inhibit 1.
Screening O=C(c1ccccc1)N(Cc1cccnc1)C1(C(=O)Nc2ccccc2)CCCCC1 returned BB579 growth dn -22, WT yeast gro inh -3, Yeast life ext -2, RAM inhibit 16* and RAM 5-FOA 3.
`C=CCNC(=S)N/N=C/c1ccc(N(CC)Cc2ccccc2)cc1` gave BB579 growth dn -13, WT yeast gro inh 69*, Yeast life ext -1, RAM inhibit 15* and RAM 5-FOA 3.
`CCC(NS(=O)(=O)c1ccc(C)cc1)C(=O)O` (centres undefined) gave BB579 growth dn -35, WT yeast gro inh -32, Yeast life ext -1 and RAM inhibit 1.
COC(=O)c1ccc(N=NNc2cccc(Br)c2)cc1 was read as BB579 growth dn -56, WT yeast gro inh 21, Yeast life ext -6 and RAM inhibit 1.
Screening CC(=O)Oc1ccc(-c2cccc(C(=O)OCC(=O)Nc3ccccc3Oc3ccccc3)c2)cc1 returned BB579 growth dn -30, WT yeast gro inh -7, Yeast life ext -4 and RAM inhibit 6.
Screening O=C1/C(=C/c2cccs2)Sc2ccccc21 returned BB579 growth dn -46, WT yeast gro inh 14, Yeast life ext -5 and RAM inhibit 3.
For CCCCN(CCCC)c1nc2ccccc2nc1C(C#N)C(=O)NCCCOC (centres undefined) the results were BB579 growth dn -38, WT yeast gro inh 15, Yeast life ext 1, RAM inhibit 15* and RAM 5-FOA 5.
For Cc1noc(C)c1COc1cccc(C(=O)Nc2ccc(OCc3ccccc3)cc2)c1 the results were BB579 growth dn -36, WT yeast gro inh 7, Yeast life ext -11, RAM inhibit 12* and RAM 5-FOA 7.
For O=C(Nc1cccnc1Cl)c1ccc2c(Cl)c3c(nc2c1)CCC3 the results were WT yeast gro inh 17, RAM inhibit 12* and RAM 5-FOA 4.
For COc1cccc(/C=C(/C(=O)OCC(N)=O)c2ccccc2)c1 the results were WT yeast gro inh 1 and RAM inhibit 0.
`Cc1ccc(N=C(NOCc2ccc(Cl)cc2Cl)c2nonc2N)c(C)c1` gave BB579 growth dn -52, WT yeast gro inh 68*, Yeast life ext -8, RAM inhibit 13* and RAM 5-FOA 6.
N=C1C(c2ccccc2)=C(O)CN1NC(=O)c1ccc(Cl)cc1 was read as WT yeast gro inh -21 and RAM inhibit 4.
Screening COC(=O)c1ccc(/C=N/Nc2nc(N3CCCCC3)nc(N3CCCCC3)n2)cc1 returned WT yeast gro inh 15 and RAM inhibit 1.
`CC(C)(C)C(=O)N1CCN(c2ccc(Cl)cc2[N+](=O)[O-])CC1` gave BB579 growth dn -16, WT yeast gro inh 32, Yeast life ext 7 and RAM inhibit -1.
Screening Cc1ccccc1OCC(=O)OCC(=O)c1ccc(OC(=O)c2ccccc2)cc1 returned BB579 growth dn -30, WT yeast gro inh -25, Yeast life ext 3, RAM inhibit 14* and RAM 5-FOA 3.
Screening Cc1ccc(CNC(=O)C(Cc2ccccc2)NS(=O)(=O)c2cccs2)cc1 (centres undefined) returned BB579 growth dn -37, WT yeast gro inh 43, Yeast life ext -2 and RAM inhibit 2.
Cc1ccc(NC(=O)c2cc(S(=O)(=O)NCCC3=CCCCC3)ccc2F)cc1 was read as BB579 growth dn -42, WT yeast gro inh 55, Yeast life ext -1, RAM inhibit 16* and RAM 5-FOA 4.
Screening COc1ccc(-c2csc(N(CC3CCCO3)C(=O)c3ccccc3)n2)cc1 (centres undefined) returned WT yeast gro inh 15 and RAM inhibit 5.
For CCOC(=O)c1c(NC(=O)CSc2nnnn2-c2ccc(OC)cc2)sc(C)c1C the results were BB579 growth dn 42, WT yeast gro inh -4, Yeast life ext -4, RAM inhibit 12* and RAM 5-FOA 2.
